Columns and labels:
[1] = target: T1, Inhibitor of nuclear factor kappa-B kinase subunit alpha (Homo sapiens, UniProt O15111); experiment: Inhibition of IKK-alpha
T1 sequence (O15111 whole entry): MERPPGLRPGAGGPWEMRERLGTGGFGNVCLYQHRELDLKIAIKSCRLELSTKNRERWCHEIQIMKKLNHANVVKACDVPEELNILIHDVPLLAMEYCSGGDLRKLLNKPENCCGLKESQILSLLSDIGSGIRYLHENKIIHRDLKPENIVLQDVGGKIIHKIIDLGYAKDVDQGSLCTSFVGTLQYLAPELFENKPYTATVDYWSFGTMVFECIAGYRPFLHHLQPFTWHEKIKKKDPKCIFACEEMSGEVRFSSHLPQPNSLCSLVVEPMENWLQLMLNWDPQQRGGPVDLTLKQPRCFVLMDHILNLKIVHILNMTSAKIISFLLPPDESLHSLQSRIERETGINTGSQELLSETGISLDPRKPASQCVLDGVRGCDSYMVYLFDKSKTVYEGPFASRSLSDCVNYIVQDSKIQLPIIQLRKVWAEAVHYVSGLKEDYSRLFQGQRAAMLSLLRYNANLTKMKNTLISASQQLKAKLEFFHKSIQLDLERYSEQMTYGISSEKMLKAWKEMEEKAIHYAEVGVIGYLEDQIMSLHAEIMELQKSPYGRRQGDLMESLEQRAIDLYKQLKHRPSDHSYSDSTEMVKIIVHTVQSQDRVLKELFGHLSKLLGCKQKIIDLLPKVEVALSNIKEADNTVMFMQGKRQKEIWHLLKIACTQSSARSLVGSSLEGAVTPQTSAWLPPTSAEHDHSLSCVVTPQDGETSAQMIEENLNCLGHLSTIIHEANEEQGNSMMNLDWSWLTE
Outline: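 Done the same way as the IKK-β TR-FRET assay but with 6-His-tagged full-length IKK-α. Buffer is 50 mM HEPES, 10 mM MgCl₂, 1 mM CHAPS pH 7.4, 1 mM DTT, 0.01% w/v BSA. GST-IκBα substrate 25 nM final, ATP 1 μM final, DMSO below 5% final. Error about ±0.3 log units.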

Aurora kinase A = target: T2, Aurora kinase A (Homo sapiens, UniProt O14965); experiment: Inhibition of Aurora A kinase
T2 sequence (O14965 whole entry): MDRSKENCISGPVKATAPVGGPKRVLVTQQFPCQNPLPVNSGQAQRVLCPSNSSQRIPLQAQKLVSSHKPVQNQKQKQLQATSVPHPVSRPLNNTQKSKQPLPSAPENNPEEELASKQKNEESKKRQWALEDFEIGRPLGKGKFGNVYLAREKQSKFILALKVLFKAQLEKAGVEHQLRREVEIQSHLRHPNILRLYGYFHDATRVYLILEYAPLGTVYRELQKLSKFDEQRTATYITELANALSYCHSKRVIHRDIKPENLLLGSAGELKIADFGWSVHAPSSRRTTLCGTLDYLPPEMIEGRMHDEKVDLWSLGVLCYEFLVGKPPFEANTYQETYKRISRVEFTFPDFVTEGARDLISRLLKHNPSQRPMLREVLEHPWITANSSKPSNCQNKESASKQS

[2] = target: Casein kinase I isoform epsilon (Homo sapiens, UniProt P49674); experiment: Binding affinity to CSNK1eplison assessed as dissociation constant
[3] = target: T3, Inhibitor of nuclear factor kappa-B kinase subunit beta (Homo sapiens, UniProt O14920); experiment: Inhibition of IKK-beta in human A549 cells assessed as TNF-alpha-induced Nuclear factor-kappa-B nuclear translocation
T3 sequence (O14920 whole entry): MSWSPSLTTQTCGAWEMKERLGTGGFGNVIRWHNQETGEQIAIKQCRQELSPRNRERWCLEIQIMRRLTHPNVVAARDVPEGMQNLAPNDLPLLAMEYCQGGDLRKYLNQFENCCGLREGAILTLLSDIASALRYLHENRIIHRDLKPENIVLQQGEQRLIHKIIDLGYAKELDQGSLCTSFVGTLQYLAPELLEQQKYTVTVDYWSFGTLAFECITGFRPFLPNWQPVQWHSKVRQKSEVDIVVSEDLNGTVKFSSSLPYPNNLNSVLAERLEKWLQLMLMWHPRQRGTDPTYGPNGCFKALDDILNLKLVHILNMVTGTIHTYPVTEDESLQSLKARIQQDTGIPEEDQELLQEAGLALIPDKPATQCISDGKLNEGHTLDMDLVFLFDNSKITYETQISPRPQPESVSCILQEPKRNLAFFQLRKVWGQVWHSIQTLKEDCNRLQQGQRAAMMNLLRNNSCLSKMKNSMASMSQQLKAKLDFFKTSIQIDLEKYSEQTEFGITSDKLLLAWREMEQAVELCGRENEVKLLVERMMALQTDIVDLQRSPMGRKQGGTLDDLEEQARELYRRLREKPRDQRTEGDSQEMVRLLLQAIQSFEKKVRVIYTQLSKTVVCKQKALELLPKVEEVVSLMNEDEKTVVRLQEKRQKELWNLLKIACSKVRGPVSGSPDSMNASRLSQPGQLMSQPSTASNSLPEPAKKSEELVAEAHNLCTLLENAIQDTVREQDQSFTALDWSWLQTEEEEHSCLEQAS

[4] = target: Tyrosine-protein kinase BTK (Homo sapiens, UniProt Q06187); experiment: Inhibition of BTK
Sequence of Tyrosine-protein kinase BTK (Q06187 whole entry): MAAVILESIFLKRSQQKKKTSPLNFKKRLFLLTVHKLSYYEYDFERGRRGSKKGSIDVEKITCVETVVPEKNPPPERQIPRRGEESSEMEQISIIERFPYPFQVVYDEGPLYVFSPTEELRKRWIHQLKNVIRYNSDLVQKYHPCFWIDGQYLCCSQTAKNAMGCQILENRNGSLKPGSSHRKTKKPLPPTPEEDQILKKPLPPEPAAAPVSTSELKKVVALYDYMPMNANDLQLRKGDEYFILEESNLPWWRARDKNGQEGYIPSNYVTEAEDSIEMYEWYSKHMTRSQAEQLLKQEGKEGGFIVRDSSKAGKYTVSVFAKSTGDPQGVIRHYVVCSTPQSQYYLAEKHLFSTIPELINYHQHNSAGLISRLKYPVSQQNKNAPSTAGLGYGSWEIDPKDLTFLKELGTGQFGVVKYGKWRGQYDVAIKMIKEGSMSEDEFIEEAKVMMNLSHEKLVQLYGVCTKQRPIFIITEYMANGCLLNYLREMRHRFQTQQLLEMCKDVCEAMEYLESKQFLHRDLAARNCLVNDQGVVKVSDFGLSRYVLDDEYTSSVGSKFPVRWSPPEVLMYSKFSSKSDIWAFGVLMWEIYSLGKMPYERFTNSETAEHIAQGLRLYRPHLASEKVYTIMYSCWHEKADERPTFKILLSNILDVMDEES

Sequence of Casein kinase I isoform epsilon (P49674 whole entry, canonical isoform): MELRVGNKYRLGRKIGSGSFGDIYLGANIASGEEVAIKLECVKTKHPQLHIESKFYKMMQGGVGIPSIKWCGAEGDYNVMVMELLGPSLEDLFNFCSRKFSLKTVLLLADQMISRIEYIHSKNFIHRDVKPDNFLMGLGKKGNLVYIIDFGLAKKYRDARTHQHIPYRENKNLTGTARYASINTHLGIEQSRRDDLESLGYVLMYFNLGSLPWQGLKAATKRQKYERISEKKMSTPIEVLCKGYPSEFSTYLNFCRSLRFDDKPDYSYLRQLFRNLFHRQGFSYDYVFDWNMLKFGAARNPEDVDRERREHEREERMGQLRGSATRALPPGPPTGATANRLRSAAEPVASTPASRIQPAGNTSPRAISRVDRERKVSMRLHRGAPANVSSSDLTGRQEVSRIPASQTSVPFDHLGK

IC50 [1]: 2 µM
IC50 (Aurora kinase A): 1.26 µM
Kd [2]: 1.58 µM
IC50 [3]: 0.158 µM
IC50 [4]: 1.58 µM
SMILES: CCCS(=O)(=O)N1CCC(c2c[nH]c3c(C(N)=O)cc(-c4ccccc4)cc23)CC1

Reference: ChEMBL document CHEMBL1759890, “3,5-Disubstituted-indole-7-carboxamides: the discovery of a novel series of potent, selective inhibitors of IKK-β” (Bioorg Med Chem Lett, 2011)
